Screen size: about 340,000 compounds; about 1,100 (0.32%) were called active. The full list was thinned out, with actives kept by preference. Unmarked numbers belong to inactive results.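 The calls were made as follows: active = inhibition above a set limit, near 3 SD of compounds lacking own fluorescence (cut at about 54% in these data); inactive = the rest.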

The test system of the experiment is beta-arrestin 1 C-terminal peptide binding to AP2 beta2-adaptin appendage (human). Put plainly: blockers of arrestin peptide association with AP2 adaptin – biochemical, GPCR trafficking, flow cytometry, primary screen (AID 504490).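 Also: plate controls were DMSO wells for no effect and 5 µM unlabelled arrestin peptide for full effect.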 To be noted: FITC-arrestin peptide / GST-AP2 beads, at 10 µM, active compounds read high, AP2 beta2 appendage carries R879A mutation. Put shortly:
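System: GST-AP2 R879A glutathione beads; medium: PBS, Tween 20 0.05%, BSA 0.1%; reagent: fluorescein-tagged arrestin peptide at 50 nM final; schedule: pre-incubation 12 min, peptide binding 1 h, room temperature; detection: flow cytometry, FL1 (488/535 nm); read-out: inhibition as reduced fluorescein signal on beads, percent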
For orientation: A flow cytometer gives signals particle by particle.
Take `CCOC(=O)c1ccc(NC(=S)N2CCN(c3ccccn3)CC2)cc1`: the inhibition (as a rule, the relative decrease from the control value, in per cent) was -3.13%. To `CCOC(=O)N1CCN(C(=O)Cc2ccc(-n3c(=S)[nH]c4ccccc4c3=O)cc2)CC1` belongs -0.7%.

For `Cc1coc2c(O)cc3c(c12)OC1(N2CCCCC2)C(=O)NCCCC31` (stereo not drawn), the inhibition is 9.81%.

Consider `O=C(Nc1ccccc1)N1CCN(C2c3ccccc3-c3ccccc32)CC1`, for which the inhibition was -3.43%.

On to `Cc1cccc(N2CCN(c3ccc(NC(=O)/C=C\C(=O)O)cc3)CC2)c1`, for which the inhibition was 15.9%.

Turning to `Cc1cccn2c(=O)c(/C=C(\C#N)S(=O)(=O)c3ccc(Cl)cc3)c(N3CCC(C(N)=O)CC3)nc12`, the inhibition was 3.53%. To `CC(=O)c1cccc(OCC(=O)OCC(=O)Nc2cc(S(=O)(=O)N3CCCCC3)ccc2C)c1` belongs 38.5%; to `CC(NCCc1ccc(S(N)(=O)=O)cc1)C(=O)NCc1ccccc1` (stereo not drawn), 57.4% (active). Consider `c1ccc(Cc2ccc(OCCn3ccnc3)cc2)cc1`, for which the inhibition was -5.61%.

Turning to `Cc1ccc(S/C(=N\S(=O)(=O)c2ccc(Cl)cc2)c2ccccc2)cc1`, the inhibition is 2.53%. Under `CCc1ccccc1N(CC(=O)NCC1CCCO1)C(=O)CCC(=O)Nc1nccs1` (stereo not drawn) stands -16.6%; under `Cc1ccc(C)c(N(CC(=O)NCc2ccco2)C(=O)CCC(=O)Nc2ccccn2)c1`, -8.6%; under `CCOc1ccc(C(=O)NC2CCN(CC(=O)NCc3cccs3)CC2)cc1`, 54.6% (active). Under `CCc1nnc(NC(=O)CCC(=O)N2CCN(c3cc(C)ccc3C)CC2)s1` stands 27.2%. In the case of `O=C(CCNC(=O)c1ccccc1Cl)NCc1ccco1`, the inhibition was -2.42%. As for `COc1ccc(CCNc2ncnc3c2nnn3Cc2ccccc2)cc1`, the inhibition is 56% (active). Take `C[C@@H]1CC[C@@]2(OC1)O[C@H]1C[C@H]3[C@@H]4CC=C5C[C@@H](O)[C@H](O)C[C@]5(C)C4CC[C@]3(C)[C@H]1[C@@H]2C` (stereo partly drawn): the inhibition is 26.8%.

Turning to `Cc1ccc(-c2cccc([C@H]3[C@@H]4C=CC[C@@H](C)[C@@H]4C(=O)N3Cc3ccccc3)c2)cc1`, the inhibition was -6.59%. Under `O=C(Nc1ccccc1N1CCOCC1)c1ccncc1` stands -0.66%. `CCCCNC(=O)C1CCCN(S(=O)(=O)c2ccc(S(=O)(=O)NCC(C)C)cc2)C1` (stereo not drawn): the inhibition is 4.41%. Regarding `Cn1c(SCc2nc3ccccc3s2)nnc1-c1ccc2c(c1)OCO2`, the inhibition was -3.99%. Take `O=C(NC1=CC(=O)c2ccccc2C1=O)c1ccccc1`: the inhibition is 19.2%. Consider `CC12COC3(C(=O)Nc4ccc(Cl)cn4)CC1CCC32C` (stereo not drawn), for which the inhibition was 1.37%. To `CCCCNC(=O)C1CCC(=O)N1CCc1ccccc1` (stereo not drawn) belongs -2.64%.

For `Cn1c(N)c(C(=O)COC(=O)c2cnc(Cl)c(Cl)c2)c(=O)n(C)c1=O`, the inhibition was -4.58%. With `Cc1cccc(C(=O)OC(C)CN2CCCC2)c1` (stereo not drawn), the inhibition is 14.8%. To `COc1ccc(OCC(=O)NN2Cc3ccccc3C2=N)cc1` belongs 10.9%; to `CN(C)c1ccc(Nc2c3c4c(cccc4n(C)c2=O)C(=O)c2ccccc2-3)cc1`, 63.5% (active). Regarding `COc1ccc(NC(=O)c2sc(N3CCOCC3)nc2-c2ccccc2)c(OC)c1`, the inhibition was 18.7%. Under `COc1ccc(-n2ncc3c2CC(C)(C)CC3NC(=O)CCc2c(C)noc2C)cc1` (stereo not drawn) stands 5.75%; under `CC(C)(C)OC(=O)N1CCC(NC(=O)c2[nH]cnc2C(=O)N[C@@H](Cc2ccccc2)C(=O)OCc2ccccc2)CC1`, 9.22%; under `CC(C)Nc1ncnc2c1nnn2Cc1ccccc1`, -0.65%. Regarding `CCOc1ccccc1C1CC(c2ccc(Cl)cc2)Nc2nc(N)nn21` (stereo not drawn), the inhibition was 10.8%.

As for `O=C(NCc1ccco1)c1ccc(CS(=O)(=O)Cc2ccc(F)cc2)o1`, the inhibition is 97% (active). For `COC(=O)c1ccc(CSc2nc3ccccc3c(=O)n2-c2cccc(OC)c2)o1`, the inhibition was 5.8%. Under `O=C(O)c1ccccc1NC(=S)NC(NC(=O)c1ccccc1[N+](=O)[O-])C(Cl)(Cl)Cl` (stereo not drawn) stands 0.7%; under `Cc1cccc(NC(=O)C2CCCN(C(=O)Nc3ccc(F)cc3)C2)c1C` (stereo not drawn), 25%; under `CCC1(C(=O)c2ccccc2)C(c2cccc([N+](=O)[O-])c2)C1(C(=O)OC)C(=O)OC` (stereo not drawn), -3.23%. Consider `COc1ccc(C(C)(C)C)cc1NC(=O)CCN1C(=O)C2CCCCC2C1=O` (stereo not drawn), for which the inhibition is 4.94%.

`Cc1cc(/C=C2\SC(=O)N(C)C2=O)c(C)n1-c1cccc(C(=O)O)c1`: the inhibition was 54.7% (active). Take `CC(C)C1C2=C(CC(C)(C)CC2=O)ON1c1ccccc1` (stereo not drawn): the inhibition is 14.7%. Under `CCOC(=O)N1CCN(C(=O)C(C)NC(=O)c2ccco2)CC1` (stereo not drawn) stands 47.5%. As to `Cc1nc2c(ncn2-c2ccccc2)c(=O)n1NC(=O)CN1CCCC1`, the inhibition is -8.96%. Under `CC(CN1CCOCC1)OC(=O)c1ccc(Cl)cc1Cl` (stereo not drawn) stands 8.15%. Under `Cc1ccc(N2C(=O)C(NC(=O)c3c(F)cccc3F)(C(F)(F)F)C3=C2CC(C)(C)CC3=O)cc1` (stereo not drawn) stands 11.2%; under `O=S(=O)(c1ccccc1)N(Cc1cccc(F)c1)c1ccccc1`, 6.33%. As for `Brc1ccccc1C1N=C(c2ccccc2)NO1` (stereo not drawn), the inhibition was -3.82%. Under `Cc1ccc(N=C2NC(=O)/C(=C/C=C/c3ccco3)S2)cc1C` stands 42.9%; under `CN(C(=O)COC(=O)c1cc(=O)[nH]c2ccccc12)C1CCCCC1`, 54.7% (active). For the compound `COC(=O)c1cc(NC(=O)c2nn(C)c(=O)c3ccccc23)cc(C(=O)OC)c1`, the inhibition was 66.5% (active). Under `N#Cc1c(N)n(CCOC(=O)c2ccc(Cl)cc2)c2nc3ccccc3nc12` stands 3.34%.

In the case of `CC(=O)NC(C)c1nc2ccccc2n1Cc1ccccc1F` (stereo not drawn), the inhibition was -8.31%. Regarding `O=C1C(Cl)=C(Oc2ccccc2)C(=O)c2ccccc21`, the inhibition is 55.1% (active). Under `Cn1ccsc1=NC(=O)c1cc(S(=O)(=O)N2CCOCC2)ccc1Cl` stands -5.18%; under `Cc1ccc(C(=O)NC(C)c2ccccc2)cc1Br` (stereo not drawn), -2.36%; under `O=C(CN1C(=O)COc2ccc(Cl)cc21)Nc1ccc(N2CCOCC2)cc1`, 3.15%. As to `Cc1ccc2nsnc2c1S(=O)(=O)N1CCCC1C(=O)O` (stereo not drawn), the inhibition is 19.9%.

Turning to `S=c1ccc2ccccc2[nH]1`, the inhibition is -7.56%. Under `COc1ccc(C2(CNC(=O)C(c3ccccc3)c3ccccc3)CCOCC2)cc1OC` stands -2.16%; under `O=C(NCc1ccco1)c1cc2sccc2n1Cc1ccc(F)cc1`, 1.12%; under `NS(=O)(=O)c1ccc2nc(NC(=O)C3=COCCO3)sc2c1`, 58.1% (active). To `O=[N+]([O-])c1ccccc1N/N=C1\CCc2ccccc21` belongs -6.42%; to `CCCn1c(O)c(CN2CCCC(C)C2)c(C)c(C#N)c1=O` (stereo not drawn), 11.7%; to `Cn1c(N)c(C(=O)COC(=O)c2ccc3ccccc3c2)c(=O)n(C)c1=O`, 7.54%. Consider `CN1CCN(S(=O)(=O)c2ccc(NC(=O)C3CCCO3)cc2)CC1` (stereo not drawn), for which the inhibition is -5.38%. As for `CCC(CC)c1nnc(NC(=O)c2nn(C)c(=O)c3ccccc23)s1`, the inhibition was -0.4%. For the compound `Cc1cc(C)cc(Oc2nc3c(C)cccn3c(=O)c2/C=C(\C#N)C(=O)NC2CCS(=O)(=O)C2)c1` (stereo not drawn), the inhibition is 77.2% (active). As for `COc1ccccc1CNC(=O)c1cc(=O)c2ccccc2o1`, the inhibition is 2.61%. Under `CC(C)C[C@H](NC(=O)N1CCn2c1nc1ccccc12)C(=O)NC1CC1` stands 60.8% (active). Under `COc1ccc(CNCCCn2cnc3c(OCc4ccccc4)ncnc32)cc1` stands 3.96%. For the compound `COc1ccc(-c2nnc(-c3ccc4ccccc4c3)o2)cc1`, the inhibition was 5.64%. As to `Cn1c(=O)c2sccc2n(Cc2ccc(Br)cc2)c1=O`, the inhibition was -7.24%. Under `CCOc1ccccc1Nc1ccc(C(=O)O)cc1[N+](=O)[O-]` stands 35.8%. Under `CCc1ccccc1OCC(=O)Nc1ccc(C)c(S(=O)(=O)N2CCCCCC2)c1` stands 10.8%. For the compound `CC(=O)Nc1ccc(NC(=O)CSC2=NS(=O)(=O)c3ccccc3N2)cc1`, the inhibition is 22%. To `Cc1cc(C)c(-c2c(O)c3ccccc3n(C)c2=O)c(C)c1` belongs 3.35%; to `Cc1cc(/C=C2\SC(=Nc3ccc(N4CCOCC4)cc3)N(C)C2=O)c(C)n1-c1cccnc1`, -3.18%; to `Cn1c(=O)c2c(nc(N/N=C/c3cccs3)n2Cc2ccc(Br)cc2)n(C)c1=O`, 70.5% (active). Under `Cc1ccc(N(Cc2ccc(C(=O)Nc3ccccc3C(=O)NCc3ccco3)cc2)S(C)(=O)=O)cc1C` stands -0.75%; under `COc1cc(Cl)ccc1OCc1cc(C(=O)N(C)CCc2c(C)n[nH]c2C)no1`, -14.3%.

Turning to `CC(C)c1nnc(NC(=O)CCC(=O)N2CCN(c3cccc(Cl)c3)CC2)s1`, the inhibition was 59.1% (active). `COC(=O)C1CC2=C(CC(C)(C)CC2=O)N(c2ccccc2)C1=O` (stereo not drawn): the inhibition is 54.1% (active). For `CCc1ccc(N(CC(=O)Nc2sc3c(c2C(=O)OC)CCCC3)S(C)(=O)=O)cc1`, the inhibition is -5.8%.

In the case of `Brc1cc(/C=N/n2cnnc2)oc1Br`, the inhibition was 1.91%. Take `Cc1ccc(CN2C(=O)CCC2C(=O)NCCCN2CCCCC2C)cc1` (stereo not drawn): the inhibition is 102% (active).

Turning to `Cn1c(=O)c([N+](=O)[O-])c(Oc2ccccc2)c2ccccc21`, the inhibition was 54.9% (active).

For `CCC(C(=O)OC)n1cnc2c(oc3ccccc32)c1=O` (stereo not drawn), the inhibition was 54.6% (active). Take `CCC1(CC)NC(=O)N(CC(=O)OCC(=O)NC(=O)c2ccccc2)C1=O`: the inhibition was 5.01%. Consider `O=C(NCCc1ccc(Cl)cc1)C1CC(=O)N(C2CCCCC2)C1` (stereo not drawn), for which the inhibition is 6.36%.

Turning to `Cc1cccc(NC(=O)c2ccc([N+](=O)[O-])o2)c1`, the inhibition was 5.65%. Under `N#CCCN(C(=O)COC(=O)c1ccc(S(=O)(=O)N2CCCCCC2)cc1)c1ccccc1` stands -3.59%; under `O=c1[nH]c2ccccc2n2c(-c3ccccc3)nnc12`, 55.3% (active). To `COc1ccc(Cc2nnc(NC(=O)Cc3cccs3)s2)cc1` belongs 5.51%.

The record behind these values is PubChem BioAssay AID504490 (NMMLSC, 2011).
